Screening data as filed in PubChem BioAssay.
Rtt109 Vps75 = inhibitors of Candida albicans Rtt109/Vps75 histone acetyltransferase | inhibition, % at 34.9 µM | Q5AAJ8 | purified Rtt109/Vps75, ThioGlo CoA-SH fluorescence, 4 h | AID 540336 | hit rate 0.16% among 330,000;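 active means inhibition of at least 50% in every replicate; inconclusive means best replicate reaches 50% inhibition but some replicates fall short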
Target sequence (Q5AAJ8 whole entry, looked up): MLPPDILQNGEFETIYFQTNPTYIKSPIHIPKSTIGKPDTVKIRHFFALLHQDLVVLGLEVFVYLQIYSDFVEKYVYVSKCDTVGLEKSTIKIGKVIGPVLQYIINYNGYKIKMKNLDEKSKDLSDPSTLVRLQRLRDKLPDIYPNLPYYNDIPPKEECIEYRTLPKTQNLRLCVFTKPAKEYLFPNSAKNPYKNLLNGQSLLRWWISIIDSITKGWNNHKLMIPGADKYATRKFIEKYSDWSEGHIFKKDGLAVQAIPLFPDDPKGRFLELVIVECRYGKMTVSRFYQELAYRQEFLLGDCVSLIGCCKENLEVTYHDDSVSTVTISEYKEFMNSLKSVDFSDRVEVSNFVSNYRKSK
Dyrk1A ADPGlo = Dyrk1A (rat) kinase inhibition; Q63470; ADP-Glo luminescence, NFATc1 peptide; inhibition, % at 12.5 µM; hit rate 0.43% among 310,000; AID 504441; in the data active means inhibition above about 50%
CAL PDZ FP-1 = inhibitors of human CAL PDZ peptide binding; inhibition, % at 20 µM; hit rate 0.02% among 330,000; Q9HD26; purified CAL PDZ, TMR-peptide fluorescence polarization, 1 h;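 active means highest replicate inhibition of at least 40%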
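Test system: tagged CAL PDZ domain / Buffer or medium: sodium phosphate/NaCl buffer pH 7.4 with TCEP, IgG, Thesit / Reagent: TMR-labelled reporter peptide T*-PRC34 bound in PDZ groove / Compound dosing: single point, 20 µM / Schedule: 1 h incubation at room temperature before polarization reading / Technique: fluorescence polarization (mP) / Benchmarks: unlabelled peptide, DMSO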
CAL PDZ FP-2 = CAL PDZ (human) peptide binding inhibition. Q9HD26. purified CAL PDZ, TMR-peptide fluorescence polarization, 1 h. inhibition, % at 24.9 µM. hit rate 0.92% among 300,000. AID 602252;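 active means mean inhibition of at least 30% with at least half of replicates also reaching 30%; inconclusive means no clear call, values can overlap the other calls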
ALR inh = blocks human ALR sulfhydryl oxidase activity. P55789. purified ALR, DTT oxidation, H2O2 HRP-luminol luminescence. inhibition, % (no concentration beside the values). hit rate 3.8% among 290,000;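 active means mean replicate inhibition above about 79%, with every replicate also reaching it, limit read from the data; inconclusive means only one of the two criteria met; inactive means mean below limit and not every replicate reaching it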
Target sequence (P55789 whole entry, looked up): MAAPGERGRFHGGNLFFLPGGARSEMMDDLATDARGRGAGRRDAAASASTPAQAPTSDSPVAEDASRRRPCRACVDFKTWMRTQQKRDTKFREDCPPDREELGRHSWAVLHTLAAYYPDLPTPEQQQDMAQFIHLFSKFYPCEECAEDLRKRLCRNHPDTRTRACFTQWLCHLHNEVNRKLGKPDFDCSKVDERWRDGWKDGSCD
Hits are given with their value; 0 = inactive; ? = inconclusive; - = not tested or not shown. Rows were chosen to be rich in hits. Some 4.3% of all compounds tested hit in one or more screens of this group.

SMILES | Rtt109 Vps75 | Dyrk1A ADPGlo | CAL PDZ FP-1 | CAL PDZ FP-2 | ALR inh
CC(C)Cn1c(NCCO)nc2ccccc21 | 0 | 0 | 0 | 0 | 0
N#CCc1nc2n(n1)Cc1ccccc1-2 | 73 | 0 | 0 | 0 | 0
CCCCCCN1C=C/C(=C\C=C(C#N)C#N)c2ccccc21 | 0 | 0 | 0 | 0 | 0
CCCCNC(=O)c1onc(CCl)c1C(=O)OC | 0 | 0 | 0 | 0 | 97
CSc1ccccc1C(=O)C1CCCN(S(=O)(=O)c2c(C)noc2C)C1 (stereo not drawn) | 0 | 0 | 0 | 0 | 0
Nc1nc2cc(S(=O)(=O)NC3=NCCCCC3)ccc2s1 | 0 | 0 | 0 | 0 | 90.8
COc1ccc(C2NC(=O)C(C#N)=C(S)N2c2ccccc2)cc1OC (stereo not drawn) | 0 | - | 0 | 0 | 94
N=C1SC(CC(=O)Nc2ccc([N+](=O)[O-])cc2)C(=O)N1c1ccccc1 (stereo not drawn) | 0 | 0 | 0 | - | 0
Cc1cccc(N2CCN(C(=O)Cn3sc4nc(C)cc(C)c4c3=O)CC2C)c1 (stereo not drawn) | 158.9 | 0 | 0 | 0 | 95.4
O=C(NCCCN1CCOCC1)c1ccc(Cl)cc1Cl | 0 | 0 | 0 | - | 0
Cc1[nH]n(-c2ccccc2)c(=O)c1/C=N/N(C)c1ccccc1 | 0 | 0 | 0 | 0 | 82
Cc1nc2ccc(S(=O)(=O)NC(C(=O)NC3CCCC3)C(C)C)cc2s1 (stereo not drawn) | 0 | 0 | 0 | 0 | 96
OCc1csc(=Nc2ccccc2)n1-c1ccccc1 | 0 | 0 | 0 | 0 | 99
Cc1ccc(-c2nc3cc(N)ccc3o2)c(C)c1 | 0 | 0 | 0 | 0 | 99
Cc1cc(C(=O)N2CCCC(Nc3ccccc3)C2)c2ccc(F)cc2n1 (stereo not drawn) | 0 | 0 | 0 | - | 99
COc1ccc(CCNC(=O)c2ccc3c(c2)NC(=O)C(CSCc2cc(C)ccc2C)N3)cc1OC (stereo not drawn) | - | - | - | - | 99
CCN1CCCC1CNC(=O)CCc1nnc(CCC2CCCCC2)o1 (stereo not drawn) | 0 | 0 | 0 | - | 100.2
Cc1[nH]c2ccccc2c1N=Nc1c(C)n(C)n(-c2ccccc2)c1=O | 0 | 0 | 0 | - | 99
O=C(CSc1nc(=O)n(CCCN2CCOCC2)c2c1CCC2)Nc1ccc([N+](=O)[O-])cc1 | 0 | 0 | 0 | 0 | 98
CCN(CC)C(=O)c1[nH]cnc1C(=O)NCc1ccc(CNC(=O)OC(C)(C)C)cc1 | 0 | 0 | 0 | 0 | 0
Cn1cc([N+](=O)[O-])c(C(=O)NCc2ccccc2)n1 | 0 | 0 | 0 | 30 | 0
N#Cc1c(NCc2ccccc2)ccnc1Cl | 0 | 0 | 0 | 40 | 0
Cc1ccc2nc(NC(=O)CCCc3nc4ccccc4s3)sc2c1 | 0 | 0 | 0 | 0 | 0
O=C(C1CC(=O)N(c2ccc(F)cc2)C1)N1CCCCCC1 (stereo not drawn) | 0 | 0 | 0 | 0 | 0
C[C@]12CC[C@H]3C(=CCc4cc(O)ccc43)[C@@H]1CCC2=O | 0 | 0 | 0 | 0 | 94
SMILES | Rtt109 Vps75 | Dyrk1A ADPGlo | CAL PDZ FP-1 | CAL PDZ FP-2 | ALR inh
COc1cc(OC)c(OC)cc1CN1CCN(Cc2ccco2)CC1 | 0 | 0 | - | 0 | 0
CC(Sc1nc(N)cc(=O)[nH]1)C(=O)NNC(=O)c1cccc(Cl)c1 (stereo not drawn) | 0 | - | 0 | 0 | 0
Cc1cc(Cl)c(S(=O)(=O)N2CCCC2)cc1OCC(N)=O | 50.1 | 0 | 0 | 0 | 0
Cc1ccc(C)c(NC(=O)CN(C)C(=O)c2ccc3c(=O)n4c(nc3c2)CCC4)c1 | 0 | 0 | 0 | 49 | 0
COc1ccc(C)cc1NC(=S)N1CCN(S(C)(=O)=O)CC1 | 0 | 0 | 0 | 0 | 0
Cc1ccc(S(=O)(=O)Nc2ccc(O)c(Sc3ncn[nH]3)c2)cc1 | 0 | 0 | 0 | 0 | 98.7
CN(C)c1ccc(C(=O)c2ccc(N(C)C)c(N)c2)cc1N | 0 | 0 | 0 | - | 95
CN(C)c1ccc(CNC(=O)C2CCN(S(=O)(=O)c3ccc4c(c3)oc(=O)n4C)CC2)cc1 | 0 | 0 | 0 | 0 | 0
COc1ccccc1NS(=O)(=O)c1cccc(C(=O)NCC(c2ccco2)N(C)C)c1 (stereo not drawn) | 0 | 0 | 0 | 0 | 0
CCOC(=O)c1cc([N+](=O)[O-])sc1N | 0 | 0 | 0 | 62 | 0
Oc1ccc(/C=N\Nc2cc(N3CCOCC3)nc(N3CCOCC3)n2)c(O)c1 | 0 | 0 | 0 | 0 | 85
CCN(CC)S(=O)(=O)c1cccc(C(=O)N/N=C/c2ccc(O)c(O)c2O)c1 | ? | 0 | 0 | 0 | 98.3
COc1cccc(NC(=O)CSc2nc3ccsc3c(=O)n2-c2ccc(C(=O)O)cc2)c1 | - | 0 | 0 | 43.5 | 0
Cc1ccc(CNS(=O)(=O)c2c(C(=O)N3CCCCCC3)c(C)n(C)c2C)cc1 | 0 | 0 | 0 | 75.6 | 0
COc1ccc(-n2c(SCC(=O)Nc3ccccc3)nc(O)cc2=O)cc1 | 0 | - | 0 | 0 | 87.7
Cc1sc(N)nc1-c1ccc2c(c1)OCCO2 | 0 | 0 | 0 | 0 | 0
Cc1ccccc1-c1nc(CS(=O)(=O)CC(=O)NCCCN2CCN(C)CC2)c(C)o1 | 0 | 0 | 0 | 0 | 0
COc1cc(/C=N/N2C(C)CCCC2C)cc(Br)c1O (stereo not drawn) | 0 | 0 | 0 | 0 | 99
CN1/C(=C/C=C(C#N)C#N)C=Cc2ccccc21 | 0 | 0 | 0 | 0 | 0
CC(=O)c1cc(C(=O)Nc2ccc(C(=O)O)cc2)oc1C | 0 | 0 | 0 | 0 | 0
COc1cc(OC)c(NC(=O)CN(C)S(=O)(=O)c2ccc(-c3ccc(=O)[nH]n3)s2)cc1Cl | 52 | 0 | 0 | 0 | 0
CC1(C)CC(=O)C=C(OC(=O)c2ccc(Cl)cc2)C1 | 0 | 0 | 0 | 0 | 97.8
CCS(=O)(=O)N1Cc2ccccc2CC1C(=O)Nc1cccc(S(=O)(=O)N(C)C)c1 (stereo not drawn) | 0 | 0 | 0 | 0 | 0
Cc1ccc(NC(=O)Cn2sc3nc(C)cc(C)c3c2=O)c(Cl)c1 | 154.2 | 0 | 0 | 0 | 0
CN1C(=O)C2C(c3ccc(N(C)C)cc3)NN(Cc3ccccc3)C2C1=O (stereo not drawn) | 0 | 0 | 0 | - | 98
SMILES | Rtt109 Vps75 | Dyrk1A ADPGlo | CAL PDZ FP-1 | CAL PDZ FP-2 | ALR inh
O=C(CN1CCN(S(=O)(=O)N2CCCCCC2)CC1)Nc1ccc(Br)cc1 | 0 | 0 | 0 | 0 | 0
O=C(c1cc(-c2ccc(F)cc2)nc2ccccc12)N1CCN(C2CCS(=O)(=O)C2)CC1 (stereo not drawn) | 0 | 0 | 0 | 0 | 0
CCN(c1ccc(NC(=O)COC(=O)c2cccs2)cc1)C(C)C | 0 | 0 | 0 | 0 | 99
Fc1ccc(N=Cc2ccc[nH]2)cc1 | 0 | 0 | 0 | 0 | 0
O=C(COc1cc(F)ccc1[N+](=O)[O-])N1N=C(c2cccs2)CC1c1ccco1 (stereo not drawn) | 0 | - | 0 | 0 | 0
O=S(=O)(Nc1ccc(N2CCCCC2)cc1)c1ccccc1F | - | - | - | - | 99.1
CC(C)(C)NC(=S)Nc1ccc(Br)cc1 | 0 | 0 | 0 | - | 0
COc1cccc(N=Nc2c(N)[nH]n3c(=O)cc(-c4ccccc4)nc23)c1 | 0 | 0 | 0 | 63 | 0
O=C1NC(=S)SC1=Cc1ccccc1Br | 0 | 0 | 0 | 0 | -
CC(C)(O)[C@H](O)Cc1cc2ccc(=O)oc2cc1O[C@@H]1O[C@H](CO)[C@@H](O)[C@H](O)[C@H]1O | 0 | 0 | 0 | 0 | 0
CCn1c(C(C)NC(=O)c2ccc(Cl)cc2)n[nH]c1=S (stereo not drawn) | 0 | - | 0 | 0 | 0
COc1cc2c(cc1OC)CN(C(=O)c1ccc3nc[nH]c3c1)CC2 | - | 0 | 0 | 0 | 0
